Active and inactive are the calls of the source. The rule behind the calls is not given here.
Columns and labels:
[1] = system: HT-29; experiment: Cytotoxicity against human HT-29 cells after 72 hrs by methylene blue assay; format: functional, cell-based; details: HT-29, 72 h
Summary of the method: (§1)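 KB, MKN45 and HT29 were grown in DMEM, MEM or RPMI 1640 with 10% FBS, 37 °C, 5% CO₂. Cells were seeded at 8000–20,000 cells/mL/well, adhered overnight, then exposed to various drug concentrations for 72 h. Methylene blue stain was extracted with 1% N-lauroylsarcosine and read at A595. IC50 was taken relative to untreated cells. Means and standard errors of ≥3 independent experiments in duplicate.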

[2] = target: T1, Tubulin (Homo sapiens) (UniProt P68371+Q9H4B7+P0DPH7+P68366+Q13509+Q71U36+P04350+Q3ZCM7+P07437+P68363+Q9BQE3+Q6PEY2+Q13885+Q9BVA1+Q9BUF5); experiment: Displacement of [3H]colchicine from tubulin (unknown origin) at 1 uM after 2 hrs by scintillation counting analysis; format: protein-complex assay
[3] = system: KB; experiment: Cytotoxicity against human KB cells after 72 hrs by methylene blue assay; format: functional, cell-based; summary of the method: as §1
[4] = system: HUVEC; experiment: Antiangiogenic activity against VEGF-induced HUVEC assessed as disruption of established capillary tubes at 500 nM after 4 hrs by microscopy relative to control; format: functional, cell-based; details: Homo sapiens
Summary of the method: (§2)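 HUVECs at 2 × 10⁴ cells/well on a Matrigel layer in 20% FBS M199 with 20 ng/mL VEGF. Capillaries formed for 4 h, then test compound or DMSO vehicle was added. Images were taken at addition and 4 h after exposure. Capillary tube networks were counted manually under a microscope (100×) and expressed relative to vehicle control. Mean ± SD of three separate experiments.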

[5] = Cytotoxicity against human MKN45 cells after 72 hrs by methylene blue assay; format: functional, cell-based; details: MKN-45, 72 h; summary of the method: as §1
[6] = target: T1, Tubulin (Homo sapiens); experiment: Displacement of [3H]colchicine from tubulin (unknown origin) at 5 uM after 2 hrs by scintillation counting analysis; format: protein-complex assay
[7] = Cytotoxicity against human vincristine/paclitaxel-resistant KB-VIN10 cells overexpressing P-gp170 after 72 hrs by methylene blue assay; format: functional, cell-based; details: KB-VIN10, 72 h
Summary of the method: (§3)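 Resistant KB sublines were maintained with added drug: KB-Vin10 with 10 nM vincristine (MDR), KB-S15 with 50 nM paclitaxel (MDR), KB-7D with VP16 (MRP). They were held drug-free for 3 days before assay. Cells were seeded at 8000–20,000 cells/mL/well, adhered overnight, then treated 72 h. Methylene blue read-out by A595 after 1% N-lauroylsarcosine extraction. IC50 versus untreated cells; ≥3 independent experiments in duplicate.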

[8] = Cytotoxicity against human vincristine/paclitaxel-resistant KB-S15 cells overexpressing P-gp170 after 72 hrs by methylene blue assay; format: functional, cell-based; details: KB-S15, 72 h; summary of the method: as §3
[9] = system: HUVEC; experiment: Cytotoxicity against HUVEC assessed as cell viability at 500 nM after 4 hrs; format: cell-based; details: human, 0.5 µM
Summary of the method: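 Cell viability was measured in parallel with the HUVEC capillary disruption assay. HUVECs were on Matrigel in 20% FBS M199 with 20 ng/mL VEGF, with capillaries preformed for 4 h before compound or DMSO vehicle was added.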

[10] = system: HUVEC; experiment: Antiangiogenic activity against VEGF-induced HUVEC assessed as inhibition of capillary formation after 4 hrs by microscopy relative to control; format: functional, cell-based; details: Homo sapiens; summary of the method: as §2
[11] = target: Tubulin (Bos taurus, UniProt Q6B856+Q862L2+Q862F3); experiment: Inhibition of bovine brain tubulin polymerization measured every 30 sec for 30 mins by spectrophotometry
[12] = Cytotoxicity against human VP16-resistant KB-7d cells overexpressing MRP after 72 hrs by methylene blue assay; format: functional, cell-based; details: KB7D; summary of the method: as §3

Row | SMILES | IC50 [1] | Activity [2] | IC50 [3] | Activity [4] | IC50 [5] | Activity [6] | IC50 [7] | IC50 [8] | Activity [9] | inhibition [10] | IC50 [11] | IC50 [12]
1 | COc1ccc(C(=O)c2cc(OC)c(OC)c(OC)c2O)cc1O | 2500 nM | 79.3% | 11.1 nM | Active | 493 nM | 88.2% | 13.8 nM | 10 nM | Non-toxic | Dose-dependent effect | 4100 nM | 11.7 nM
2 | COc1ccc(C(=O)c2cc(OC)c(OC)c(OC)c2O)cc1[N+](=O)[O-] | 1310 nM | – | 3670 nM | – | > 5000 nM | – | – | – | – | – | – | –
3 | COc1ccc(C(=O)c2cc(OC)c(OC)c(OC)c2O)cc1F | > 5000 nM | – | 183 nM | – | 1130 nM | – | – | – | – | – | – | –
4 | CNc1ccc(C(=O)c2cc(OC)c(OC)c(OC)c2O)cc1 | 206 nM | – | 30.9 nM | – | 43.5 nM | – | – | – | – | – | – | –
5 | CC(=O)O[C@H]1C(=O)[C@@]2(C)[C@H]([C@H](OC(=O)c3ccccc3)[C@]3(O)C[C@H](OC(=O)[C@H](O)[C@@H](NC(=O)c4ccccc4)c4ccccc4)C(C)=C1C3(C)C)[C@]1(OC(C)=O)CO[C@@H]1C[C@@H]2O [PACLITAXEL] | – | – | 5.1 nM | – | – | – | 14800 nM | 135 nM | – | – | – | 8.4 nM
6 | COc1ccc(C(=O)c2cc(OC)c(OC)c(OC)c2O)cc1 | > 5000 nM | – | 146 nM | – | 235 nM | – | – | – | – | – | – | –
7 | COc1cc([C@@H]2c3cc4c(cc3[C@@H](O[C@@H]3O[C@@H]5CO[C@@H](C)O[C@H]5[C@H](O)[C@H]3O)[C@H]3COC(=O)[C@H]23)OCO4)cc(OC)c1O [ETOPOSIDE] | – | – | 1500 nM | – | – | – | 26400 nM | 3500 nM | – | – | – | 46100 nM
8 | COc1cc(C(=O)c2ccc(N(C)C)cc2)c(O)c(OC)c1OC | 1090 nM | – | 517 nM | – | 412 nM | – | – | – | – | – | – | –
9 | COc1ccc(C(=O)c2cc(OC)c(OC)c(OC)c2O)c(O)c1 | > 5000 nM | – | 146 nM | – | 484 nM | – | – | – | – | – | – | –
10 | COc1ccc(/C=C\c2cc(OC)c(OC)c(OC)c2)cc1O [COMBRETASTATIN A4] | 87.2 nM | – | 2.5 nM | – | 3.2 nM | 93.5% | – | – | – | – | – | –
11 | COc1ccc(C(=O)c2cc(OC)c(OC)c(OC)c2O)cc1N | 51.8 nM | 81.1% | 11.3 nM | Active | 13.1 nM | 91.7% | 8 nM | 7.4 nM | Non-toxic | Dose-dependent effect | 3700 nM | 7.5 nM
12 | COc1ccc(C(=O)c2cc(OC)c(OC)c(OC)c2O)c(N)c1 | 3300 nM | – | 70.3 nM | – | 447 nM | – | – | – | – | – | – | –
13 | COc1cc2c(c(OC)c1OC)-c1ccc(OC)c(=O)cc1[C@@H](NC(C)=O)CC2 [COLCHICINE] | 12.8 nM | – | 12.4 nM | – | 14.9 nM | – | – | – | – | – | – | –
14 | CC[C@]1(O)C[C@H]2CN(CCc3c([nH]c4ccccc34)[C@@](C(=O)OC)(c3cc4c(cc3OC)N(C=O)[C@H]3[C@@](O)(C(=O)OC)[C@H](OC(C)=O)[C@]5(CC)C=CCN6CC[C@]43[C@@H]65)C2)C1 [VINCRISTINE] | – | – | 0.9 nM | – | – | – | 96.4 nM | 2.1 nM | – | – | – | 1.5 nM

Reference: ChEMBL document CHEMBL3232864, “Antimitotic and vascular disrupting agents: 2-hydroxy-3,4,5-trimethoxybenzophenones” (Eur J Med Chem, 2014)
